Assays:
[1] = Rate constants for reaction of type 2 alkenes with cysteine sulfhydryl groups; type: physicochemical; conditions: second-order rate of reaction with L-cysteine at pH 7.4
Method in brief: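 L-Cysteine was incubated with molar excess of test alkene at pH 7.4 or 8.8, with remaining sulfhydryl measured over time by DTNB absorbance. Pseudo-first-order constants (k1) came from these plots, then second-order constants (k2). Thiolate-corrected constants via log(k k2) = log k2 + pKa – pH, taking sulfhydryl pKa 8.5; n = 4–6 at pH 7.4.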

[2] = tested on: ^3H-DA transport in striatal synaptic vesicles; assay: Inhibition of vesicular ^3H-DA transport; type: biochemical, rat; conditions: nonconjugated analogs, data not shown
Method in brief: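 Rat striatal synaptic vesicles (P5 pellet after osmotic shock of crude synaptosomes), 3 μg protein, were exposed 15 min to graded concentrations of test compound or assay buffer. They were then incubated 3 min at 30°C with Mg2+-ATP (2mM) and 0.30μM 3H-DA. Reaction stopped with cold buffer, followed by rapid filtration and scintillation counting. Nonspecific uptake: 4°C without Mg2+-ATP. IC50 (95% CI) by nonlinear regression; n = 3–5.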

[3] = tested on: membrane ^3H-DA transport in striatal synaptosomes; assay: Inhibition of synaptosomal membrane ^3H-DA transport; type: biochemical, rat; conditions: for effect on synaptosomal uptake: nonconjugated analogs, striatal synaptosomes; for effect of nucleophile on in vitro neurotoxicity of HNE: nucleophile 500μM, HNE-exposed striatal synaptosomes
Method in brief: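 Striatal synaptosomes from adult male Sprague-Dawley rats (Percoll gradient, 15%/23% interface), 10 μg protein, were exposed 15 min at 30°C to graded concentrations of test compound or Krebs-HEPES buffer. Samples were washed, filter-trapped and superfused 3 min with 0.30μM 3H-DA. Uptake measured ± Na+ (choline substitution), by scintillation. IC50 (95% CI) by nonlinear regression; n = 4–6.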

[4] = tested on: total free sulfhydryl content in synaptosomes; assay: Loss of free sulfhydryl groups in synaptosomes; type: biochemical, rat; conditions: nonconjugated analogs, striatal synaptosomes
Method in brief: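 Rat striatal synaptosomes (200 μg protein) were incubated 15 min with graded concentrations of test compound or control buffer, then solubilized in 1% SDS. DTNB (3mM) added; after 5 min equilibration at 25°C, absorbance read at 412 nm against a no-DTNB blank. Free thiol calculated from the extinction coefficient 1.36 × 10^4/M/cm; n = 4–6.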

[5] = ref Doorn and Petersen, 2002, 2003; cited from earlier work

Question: Which “Log k2 (pH = 7.4)” value [1] does the source give for C=CC=O [Acrolein, acrolein] here?
Answer: Its value is 2.596.

Question: Which results are given for C=CCO [Allyl alcohol, allyl alcohol]?
Answer: effect on vesicular uptake [2]: did not affect vesicular uptake; effect on synaptosomal uptake [3]: did not affect; effect on synaptosomal sulfhydryl content [4]: did not affect

Question: With CCCCCC(O)C=CC=O (stereo not drawn) [HNE, 4-Hydroxy-2-nonenal] as the compound, how does the “second-order rate constant k2 (mean ± SD), Cys toward HNE” value [5] read?
Answer: The value was 1.33 ± 0.083 M^∧(−1)s^∧(−1).

Question: And the “second-order rate constant k2 (mean ± SD), His toward HNE” value [5]?
Answer: Its value is 2.14 ± 0.312 × 10^−3 M^∧(−1)s^∧(−1).

Question: And the “second-order rate constant k2 (mean ± SD), Lys toward HNE” value [5]?
Answer: The value was 1.33 ± 0.050 × 10^−3 M^∧(−1)s^∧(−1).

Question: What about the “Log k2 (pH = 7.4)” value [1] of the same compound?
Answer: Its value is 0.938.

Question: For C=CC(C)=O [MVK, methyl vinyl ketone], which “Log k2 (pH = 7.4)” value [1] is on record?
Answer: The value was 2.048.

Question: Which “effect of nucleophile on in vitro neurotoxicity of HNE” value (shortened to “effect of nucleophile”) [3] does the source give for CC(=O)N[C@@H](CS)C(=O)O [NAC, N-acetyl-L-cysteine] here?
Answer: Its value is “significantly reduced HNE neurotoxicity”.

Question: Which “effect of nucleophile” value [3] does the source give for CC(=O)N[C@@H](CCCCN)C(=O)O [NAL, N-acetyl-L-lysine] here?
Answer: The value was “neither NAL nor carnosine affected the in vitro neurotoxicity of HNE”.

Question: For CCC=O [Propanal, propanal], which “effect on vesicular uptake” value [2] is on record?
Answer: Its value is “did not affect vesicular uptake”.

Question: What about the “effect on synaptosomal uptake” value [3] of the same compound?
Answer: The value was “did not affect”.

Question: What about the “effect on synaptosomal sulfhydryl content” value [4] of the same compound?
Answer: The value was “did not affect”.

Question: With NCCC(=O)N[C@@H](Cc1cnc[nH]1)C(=O)O [carnosine, β-alanyl-L-histidine] as the compound, how does the “effect of nucleophile” value [3] read?
Answer: Its value is “neither NAL nor carnosine affected the in vitro neurotoxicity of HNE”.

— article PMC2638640 (Toxicological Sciences, 2008)
